From article PMC7114156 (Antiviral Research, 2009)
Marks after values point to notes of the source that are not given here.

Legend:
W12 cells [1] = test: mRNA measurement by RT-qPCR in W12 cells; type: cell-based, human
Procedure, shortened: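 RNA was taken 0, 24 and 48 h after adding test compound; W12 cells were grown in 75 cm² flasks and washed in chilled PBS. 546 Pathway Set genes were run in quadruplicate by RT-qPCR: 10 μl reactions, primers 900 nM, probes 100 nM final. Ct was normalised to GAPDH, with dCt = Ct(control) − Ct(treated) and a two-sided t-test. Fold change was F = 2^dCt where p ≤ 0.05.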

[2] = Growth of resting PBMC, MTS; type: cell-based; conditions: human, resting PBMCs
[3] = Growth of resting CD4 T cells, CTG; type: cell-based; conditions: human
Procedure, shortened: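 Primary cells were plated in 96-well plates with serial dilutions of test compound, 3 nM to 100 μM, for 72 h at 37 °C. Read-out was CTG for resting B and CD4 T cells and MTS for PBMC, WI38 and HUVEC. Purity was 90–95% for B cells and 97% for CD4 cells. Activated PBMCs were stimulated with phytohemagglutinin plus IL2.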

HEK293 = test: Growth of HEK293; type: cell-based, human
Procedure, shortened: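 Cell lines carrying integrated viral genomes were plated in 96-well plates in medium with test compound. Growth was read by ATP luminescence (CellTiter-Glo) for HEK293 and WI38 VA13, and by MTS reduction (A490 after 2 h at 37 °C) for Namalwa, W12 20861, SiHa, Caski and HeLa. K and Imax came from a fit to a modified Hill equation.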

U937 cells = test: Apoptosis assay; type: cell-based, human; conditions: U937, 40 h exposure
Procedure, shortened: (§1)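 Apoptosis read as cytoplasmic histone-associated DNA fragments with a Cell Death Detection ELISA kit. Exposure was 20 h for IM9 and MT4 and 40 h for W12 and U937. A405 was read kinetically at 30 °C, and the rate per hour came from linear regression of the linear portion. A Fas-activating antibody was the positive control.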

HKC/HPV16 cells = test: Growth of HKC/HPV16 cells, MTS; type: cell-based, human
[4] = system: activated primary B cells; test: Growth of activated primary B cells, CTG; type: cell-based, human; conditions: read-out: CC50, host primary cell growth, 72 h
W12 cells [5] = test: Apoptosis assay; type: cell-based, human; conditions: W12, 40 h exposure
Procedure, shortened: as §1

[6] = Growth of activated primary CD4 T cells, CTG; type: cell-based; conditions: human, CC50, host primary cell growth
[7] = W12 cells, 100 nM, 24 h, not significantly different from 1
[8] = W12 cells, 100 nM, 48 h, not significantly different from 1

SMILES: O=C(N[C@@H]1CCCc2c1[nH]c1ccc(Cl)cc21)c1ccccn1 [GSK983, N-[(1R)-6-Chloro-2,3,4,9-tetrahydro-1H-carbazol-1-yl]-2-pyridinecarboxamide]
- Fold increase due to GSK983, DMPK mRNA (W12 cells [1]; W12 cells, 100 nM, 24 h): 2.9 fold
- Fold increase due to GSK983, FMOD mRNA (W12 cells [1]; W12 cells, 100 nM, 24 h): 1.7 fold
- Fold increase due to GSK983, IFI6 mRNA (W12 cells [1]; W12 cells, 100 nM, 24 h): 2.3 fold
- Fold increase due to GSK983, IFI16 mRNA (W12 cells [1]; W12 cells, 100 nM, 24 h): 1.3 fold
- Fold increase due to GSK983, IFI44 mRNA (W12 cells [1]; W12 cells, 100 nM, 24 h): 2.9 fold
- Fold increase due to GSK983, IFIT1 mRNA (W12 cells [1]; W12 cells, 100 nM, 24 h): 5.5 fold
- Fold increase due to GSK983, IL6 mRNA (W12 cells [1]; W12 cells, 100 nM, 24 h): 3.8 fold
- Fold increase due to GSK983, IL8 mRNA (W12 cells [1]; W12 cells, 100 nM, 24 h): 2.1 fold
- Fold increase due to GSK983, IRF3 mRNA (W12 cells [1]; W12 cells, 100 nM, 24 h): 1.5 fold
- Fold increase due to GSK983, IRF9 mRNA (W12 cells [1]; W12 cells, 100 nM, 24 h): 1.6 fold
- Fold increase due to GSK983, ISG15 mRNA (W12 cells [1]; W12 cells, 100 nM, 24 h): 4.3 fold
- Fold increase due to GSK983, LRP1 mRNA (W12 cells [1]; W12 cells, 100 nM, 24 h): 3.7 fold
- Fold increase due to GSK983, NR1H3 mRNA (W12 cells [1]; W12 cells, 100 nM, 24 h): 6.8 fold
- Fold increase due to GSK983, OAS1 mRNA (W12 cells [1]; W12 cells, 100 nM, 24 h): 2.2 fold
- Fold increase due to GSK983, OAS2 mRNA (W12 cells [1]; W12 cells, 100 nM, 24 h): 1.9 fold
- Fold increase due to GSK983, OASL mRNA (W12 cells [1]; W12 cells, 100 nM, 24 h): 6.7 fold
- Fold increase due to GSK983, TLR5 mRNA (W12 cells [1]; W12 cells, 100 nM, 24 h): 2.4 fold
- Fold increase due to GSK983, TNFSF10 mRNA (W12 cells [1]; W12 cells, 100 nM, 24 h): 4.3 fold
- Fold increase due to GSK983, ERN2 mRNA (W12 cells [1]; [7]): 1.7 ^b fold
- Fold increase due to GSK983, LIFR mRNA (W12 cells [1]; [7]): 1.3 ^b fold
- Fold increase due to GSK983, SNAP25 mRNA (W12 cells [1]; [7]): 1.7 ^b fold
- Fold increase due to GSK983, CCL5 mRNA (W12 cells [1]; W12 cells, 100 nM, 48 h): 47.4 fold
- Fold increase due to GSK983, CEL mRNA (W12 cells [1]; W12 cells, 100 nM, 48 h): 10.6 fold
- Fold increase due to GSK983, COL10A1 mRNA (W12 cells [1]; W12 cells, 100 nM, 48 h): 2.4 fold
- Fold increase due to GSK983, CPT1B mRNA (W12 cells [1]; W12 cells, 100 nM, 48 h): 6.4 fold
- Fold increase due to GSK983, CSF2 mRNA (W12 cells [1]; W12 cells, 100 nM, 48 h): 4.9 fold
- Fold increase due to GSK983, DCN mRNA (W12 cells [1]; W12 cells, 100 nM, 48 h): 15.4 fold
- Fold increase due to GSK983, DMPK mRNA (W12 cells [1]; W12 cells, 100 nM, 48 h): 4.1 fold
- Fold increase due to GSK983, ERN2 mRNA (W12 cells [1]; W12 cells, 100 nM, 48 h): 2.8 fold
- Fold increase due to GSK983, FMOD mRNA (W12 cells [1]; W12 cells, 100 nM, 48 h): 2.5 fold
- Fold increase due to GSK983, IFI6 mRNA (W12 cells [1]; W12 cells, 100 nM, 48 h): 7.3 fold
- Fold increase due to GSK983, IFIT1 mRNA (W12 cells [1]; W12 cells, 100 nM, 48 h): 5.5 fold
- Fold increase due to GSK983, IL6 mRNA (W12 cells [1]; W12 cells, 100 nM, 48 h): 10.2 fold
- Fold increase due to GSK983, IL8 mRNA (W12 cells [1]; W12 cells, 100 nM, 48 h): 2.3 fold
- Fold increase due to GSK983, ISG15 mRNA (W12 cells [1]; W12 cells, 100 nM, 48 h): 9.3 fold
- Fold increase due to GSK983, LIFR mRNA (W12 cells [1]; W12 cells, 100 nM, 48 h): 2.2 fold
- Fold increase due to GSK983, LRP1 mRNA (W12 cells [1]; W12 cells, 100 nM, 48 h): 3.5 fold
- Fold increase due to GSK983, NR1H3 mRNA (W12 cells [1]; W12 cells, 100 nM, 48 h): 2.7 fold
- Fold increase due to GSK983, OAS1 mRNA (W12 cells [1]; W12 cells, 100 nM, 48 h): 5.0 fold
- Fold increase due to GSK983, OAS2 mRNA (W12 cells [1]; W12 cells, 100 nM, 48 h): 2.9 fold
- Fold increase due to GSK983, OASL mRNA (W12 cells [1]; W12 cells, 100 nM, 48 h): 10.9 fold
- Fold increase due to GSK983, SNAP25 mRNA (W12 cells [1]; W12 cells, 100 nM, 48 h): 4.7 fold
- Fold increase due to GSK983, TLR5 mRNA (W12 cells [1]; W12 cells, 100 nM, 48 h): 3.1 fold
- Fold increase due to GSK983, TNFSF10 mRNA (W12 cells [1]; W12 cells, 100 nM, 48 h): 8.4 fold
- Fold increase due to GSK983, IFI16 mRNA (W12 cells [1]; [8]): 1.2 ^b fold
- Fold increase due to GSK983, IRF3 mRNA (W12 cells [1]; [8]): 1.2 ^b fold
- Number of genes of the Pathway Set with significant increases in expression (W12 cells [1]; W12 cells, at both 10 and 100 nM, 546 genes): 22 genes
- Expression of the three interferons (alpha, beta, and gamma), PKR and Mx1 (W12 cells [1]; data not shown): not induced
- CC50 at 72 h [2]: 520 µM
- CC50 at 72 h [3]: 60 µM
- Imax, Growth, CTG (HEK293; HEK293, Adenovirus 5 integrated, 72 h): 52 ± 2%
- EC50 (HEK293; Homo sapiens, HEK293, 72 h, read-out: K, Growth, CTG): 0.012 ± 0.002 µM
- Apoptosis (U937 cells): apoptosis did not occur
- Imax, Growth, MTS (HKC/HPV16 cells; HKC/HPV16): 59 ± 1%
- EC50 (HKC/HPV16 cells; Homo sapiens, read-out: K, Growth, MTS): 0.003 ± 0.0004 µM
- CC50 [4]: > 10 µM
- Apoptosis (W12 cells [5]): apoptosis did not occur
- CC50 at 72 h [6]: 57 µM
